Results taken from ChEMBL document CHEMBL1140288, “First synthesis and evaluation of the inhibitory effects of aza analogues of TSAO on HIV-1 replication” (J Med Chem, 2005).

Experiments:
[1] = tested on: Human immunodeficiency virus 1; assay: Concentration of compound inhibiting Tyr181Cys mutant HIV-1(IIIB) induced cytopathicity in CEM cell culture by 50%; format: functional, organism-based; details: Human immunodeficiency virus 1, CCRF-CEM
In short: (§1)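 CEM cells at 4 × 10⁵ per mL infected at ~100 CCID₅₀ per mL of cell suspension, then mixed 1:1 with compound dilutions in microtiter wells. Giant cell formation was scored microscopically after 4 days. EC₅₀ is the concentration inhibiting virus-induced cytopathicity by 50%. Mutant HIV-1(IIIB) RT strains were selected as described previously.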

MT4 [2] = assay: Concentration of compound required to inhibit HIV-1(IIIB) induced cytopathicity in MT-4 cell culture by 50%; format: functional, cell-based; details: Homo sapiens
In short: (§2)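 MT-4 cells at 3 × 10⁵ per mL were infected with HIV-1(III_B) or HIV-2(ROD) at ∼100 CCID₅₀ per mL, then mixed 1:1 with compound dilutions. After 4 days, viability was read by the MTT method. EC₅₀ was taken as the concentration giving 50% protection against HIV-induced cytopathicity.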

CCRF-CEM [3] = assay: Concentration of compound required to inhibit HIV-1(IIIB) induced cytopathicity in CEM cell culture by 50%; format: functional, cell-based; details: Homo sapiens
In short: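 CEM cells at 4 × 10⁵ per mL were infected with HIV-1(III_B) at ∼100 CCID₅₀ per mL and mixed 1:1 with serial compound dilutions. Giant cell formation was scored microscopically after 4 days. EC₅₀ was taken as the concentration giving 50% inhibition of virus-induced cytopathicity.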

[4] = Concentration of compound required to reduce by 50% the number of viable cells in mock infected CEM cell cultures; format: functional; details: Homo sapiens, CCRF-CEM
In short: (§3)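 Mock-infected CEM cells (4 × 10⁵ per mL) or MT-4 cells (3 × 10⁵ per mL) were exposed to serial compound dilutions for 4 days. CC₅₀ was the concentration reducing the number of viable cells by 50%.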

CCRF-CEM [5] = assay: Concentration of compound required to inhibit HIV-2 (ROD) induced cytopathicity in CEM cell culture by 50%; format: functional, cell-based; details: Homo sapiens; in short: as §1
MT4 [6] = assay: Concentration of compound required to inhibit HIV-2 (ROD) induced cytopathicity in MT-4 cell culture by 50%; format: functional, cell-based; details: Homo sapiens; in short: as §2
MT4 [7] = assay: Concentration of compound required to reduce by 50% the number of viable cells in mock infected MT-4 cell cultures; format: functional; details: Homo sapiens; in short: as §3
CCRF-CEM [8] = assay: Concentration of compound inhibiting Lys103-Asn mutant HIV-1(IIIB) induced cytopathicity in CEM cell culture by 50%; format: functional, cell-based; details: Homo sapiens; in short: as §1
CCRF-CEM [9] = assay: Concentration of compound inhibiting Glu138-Lys mutant HIV-1(IIIB) induced cytopathicity in CEM cell culture by 50%; format: functional, cell-based; details: Homo sapiens; in short: as §1
CCRF-CEM [10] = assay: Concentration of compound inhibiting Tyr181- Cys mutant HIV-1(IIIB) induced cytopathicity in CEM cell culture by 50%; format: functional, cell-based; details: Homo sapiens; in short: as §1

SMILES: Cc1cn([C@@H]2O[C@H](CO[Si](C)(C)C(C)(C)C)[C@]3(C(N)=CS(=O)(=O)N3C)[C@H]2O[Si](C)(C)C(C)(C)C)c(=O)n(C)c1=O
- EC50 [1]: > 250 µM
- EC50 (MT4 [2]): 0.66 µM
- EC50 (CCRF-CEM [3]): 2.5 µM
- CC50 [4]: > 250 µM
- EC50 (CCRF-CEM [5]): > 250 µM
- EC50 (MT4 [6]): > 200 µM
- CC50 (MT4 [7]): > 200 µM

SMILES: Cc1cn([C@@H]2O[C@H](CO[Si](C)(C)C(C)(C)C)[C@@]3(NS(=O)(=O)C=C3N)[C@H]2O[Si](C)(C)C(C)(C)C)c(=O)[nH]c1=O
- EC50 [1]: > 10 µM
- EC50 (MT4 [2]): 0.53 µM
- EC50 (CCRF-CEM [3]): 0.33 µM
- CC50 [4]: 19.1 µM
- EC50 (CCRF-CEM [5]): > 10 µM
- EC50 (MT4 [6]): > 100 µM
- CC50 (MT4 [7]): 105 µM

SMILES: Cc1cn([C@@H]2O[C@H](CO[Si](C)(C)C(C)(C)C)[C@@]3(NS(=O)(=O)C=C3N)[C@H]2O[Si](C)(C)C(C)(C)C)c(=O)n(C(=O)OC(C)(C)C)c1=O
- EC50 (MT4 [2]): 0.13 µM
- EC50 (CCRF-CEM [3]): 0.43 µM
- CC50 [4]: 21.2 µM
- EC50 (CCRF-CEM [5]): > 10 µM
- EC50 (CCRF-CEM [8]): 5 µM
- CC50 (MT4 [7]): 19 µM

SMILES: CCn1c(=O)c(C)cn([C@@H]2O[C@H](CO[Si](C)(C)C(C)(C)C)[C@@]3(NS(=O)(=O)C=C3N)[C@H]2O[Si](C)(C)C(C)(C)C)c1=O
- EC50 [1]: > 2 µM
- EC50 (CCRF-CEM [3]): 0.31 µM
- CC50 [4]: 4.9 µM
- EC50 (CCRF-CEM [8]): > 2 µM
- EC50 (CCRF-CEM [9]): > 2 µM

SMILES: Cc1cn([C@@H]2O[C@H](CO[Si](C)(C)C(C)(C)C)[C@]3(C(N)=CS(=O)(=O)N3C)[C@H]2O[Si](C)(C)C(C)(C)C)c(=O)[nH]c1=O
- EC50 [1]: > 10 µM
- EC50 (MT4 [2]): 1.6 µM
- EC50 (CCRF-CEM [3]): 3.5 µM
- CC50 [4]: 21.6 µM
- EC50 (CCRF-CEM [5]): > 10 µM
- EC50 (MT4 [6]): > 20 µM
- CC50 (MT4 [7]): 19 µM

SMILES: Cc1cn([C@@H]2O[C@H](CO[Si](C)(C)C(C)(C)C)[C@@]3(OS(=O)(=O)C=C3N)[C@H]2O[Si](C)(C)C(C)(C)C)c(=O)[nH]c1=O
- EC50 (MT4 [2]): 0.06 µM
- EC50 (CCRF-CEM [3]): 0.06 µM
- CC50 [4]: 16 µM
- EC50 (CCRF-CEM [5]): > 4 µM
- EC50 (CCRF-CEM [8]): 0.4 µM
- EC50 (CCRF-CEM [9]): 4.6 µM
- EC50 (MT4 [6]): > 20 µM
- EC50 (CCRF-CEM [10]): 3 µM
- CC50 (MT4 [7]): 14 µM

SMILES: Cc1cn([C@@H]2O[C@H](CO[Si](C)(C)C(C)(C)C)[C@]3(C(N)=CS(=O)(=O)N3C)[C@H]2O[Si](C)(C)C(C)(C)C)c(=O)n(C(=O)OC(C)(C)C)c1=O
- EC50 [1]: > 10 µM
- EC50 (MT4 [2]): 1.8 µM
- EC50 (CCRF-CEM [3]): 3.5 µM
- CC50 [4]: 20.6 µM
- EC50 (CCRF-CEM [5]): > 10 µM
- EC50 (MT4 [6]): > 20 µM
- CC50 (MT4 [7]): 20 µM

SMILES: Cc1cn([C@@H]2O[C@H](CO[Si](C)(C)C(C)(C)C)[C@@]3(NS(=O)(=O)C=C3N)[C@H]2O[Si](C)(C)C(C)(C)C)c(=O)n(C)c1=O
- EC50 [1]: > 10 µM
- EC50 (CCRF-CEM [3]): 0.22 µM
- CC50 [4]: 5.8 µM
- EC50 (CCRF-CEM [8]): 4 µM
- EC50 (CCRF-CEM [9]): > 10 µM
